Screening data from PubChem BioAssay.
CSN deneddyl inh: blocks human CSN-mediated cullin deneddylation; Q92905; Purified CSN, SCF-Nedd8-OG deneddylation, fluorescence polarization; AID 651999; actives 0.38% (n = 360,000); inhibition, % at 12.5 µM;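 active = pattern-corrected inhibition above about 35%, with an unprinted fluorescence ratio check between 0.5 and 1.5, limit read from the data, passing the limit was not always enough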
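Test system: Human Csn5 produced in HEK293T cells | Compound: 12.5 µM single point | Times: 90 min, room temperature | Signal: Fluorescence polarization readout | Read-out basis: % inhibition of substrate cleavage by Csn5 | Controls: no-enzyme wells high, enzyme-with-substrate wells low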
PKA-R2B activ: PKA-R2B complex activation; AID 504700; actives 0.079% (n = 340,000); activation, % at 11.4 µM; PKA-R2B holoenzyme dissociation, Cy5-IP20 fluorescence polarization; R2B truncated from residue 108, S112A mutant; 0% DMSO only, 100% 113 µM cGMP; P22694+P31323;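 active = activation above a cutoff set at the mean over all compounds plus 3 SD, cut at about 18% in these data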;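 note: higher means more holoenzyme dissociation and a rise in polarization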
Target sequence (P31323 whole entry, looked up, other chains not shown, the tested form may be a part): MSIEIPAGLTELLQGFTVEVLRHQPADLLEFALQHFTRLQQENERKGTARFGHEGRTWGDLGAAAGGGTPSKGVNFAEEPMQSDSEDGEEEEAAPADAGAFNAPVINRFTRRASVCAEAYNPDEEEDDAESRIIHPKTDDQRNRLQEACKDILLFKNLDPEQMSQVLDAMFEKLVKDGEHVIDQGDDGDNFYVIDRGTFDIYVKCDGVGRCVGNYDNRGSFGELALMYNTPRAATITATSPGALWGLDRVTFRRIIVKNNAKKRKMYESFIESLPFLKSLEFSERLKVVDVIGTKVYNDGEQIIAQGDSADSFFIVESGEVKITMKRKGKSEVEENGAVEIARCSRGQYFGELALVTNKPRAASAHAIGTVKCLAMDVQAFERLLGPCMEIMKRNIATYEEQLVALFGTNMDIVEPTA
Rpn11 block: blocks the human proteasome subunit Rpn11. calls only at 20 µM. AID 588493. human 26S proteasome, Ub4-pepOG fluorescence polarization; 20S core pre-blocked with epoxomicin. actives 0.59% (n = 360,000);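 active = inhibition at 20 µM, scaled to each plate's controls, above about 33%, limit read from the data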
PKA-R1A activ: activators of PKA-R1A complex | PKA-R1A dissociation, Cy5-IP20 fluorescence polarization; scaled: DMSO 0%, 113 µM cGMP 100% | AID 504707 | activation, % at 11.4 µM | actives 0.083% (n = 340,000);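 active = percent activation above the mean of all tested compounds plus 3 SD, cut at about 19% in these data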;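 note: higher means more PKAc released from R1A so a rise in polarization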
TPT1 inh: inhibitors of Candida albicans tRNA 2'-phosphotransferase TPT1 | recombinant caTPT1, FP RNA substrate dephosphorylation | inhibition, % at 5 µM | actives 0.81% (n = 300,000);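 active = inhibition above the mean of all tested compounds plus 3 SD, set per screening campaign, cut at about 24% in these data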
HNF4A DNA FP: change in binding of human HNF4 alpha to DNA | P41235 | HNF4a-FITC DNA binding, fluorescence polarization, 1 h | activity change, % at 10 µM | actives 0.3% (n = 360,000); in the data active = activity change above about 30%, passing the limit was not always enough
R2B FP artifact: FP assay interference, PKA-R2B counter-screen. shares compounds with PKA-R2B activ. FP artifact counterscreen, fluorescence polarization. activation, % at 11.4 µM. actives 6% (n = 270). AID 504796; in the data active = activation above about 20%;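 note: Cy5 labelled IP20 peptide probe with compound but no PKA protein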
PKA-R2B act conf: confirmation of human PKA-R2B complex activators; activation, % at 11.4 µM; fluorescence polarization, activation; shares compounds with PKA-R2B activ; actives 9% (n = 270); in the data active = activation above about 19%
Target sequence (P31323 whole entry, looked up): as the sequence (P31323 whole entry, looked up, other chains not shown, the tested form may be a part) above
Large screens that a line does not name were inactive (follow-up assays come after a bar, where shown). Most compounds without a hit are left out; they make up all but 1.6% or so of the library.

CC1C(=O)Nc2ccccc2N1C(=O)c1ccccc1 (stereo unspecified)	PKA-R2B activ 19.8 | R2B FP artifact inactive | PKA-R2B act conf inactive
O=C(NC1CC1)c1ccc(F)cc1Cl	PKA-R2B activ 22.8 | R2B FP artifact inactive | PKA-R2B act conf inactive
CCOC(=O)c1cc(OCC)c2c(ccc3ccccc32)n1	none (no result: TPT1 inh)
CCOc1ccc(N(C)S(=O)(=O)c2c[nH]c(C(=O)OC)c2)cc1	PKA-R2B activ 19.7 | R2B FP artifact inactive | PKA-R2B act conf inactive
CC1CCN(C(=O)CSc2nc3c(c(=O)n2C)SCC3)CC1	PKA-R2B activ 24 | R2B FP artifact inactive | PKA-R2B act conf inactive
O=C(Nc1ccccc1)C1=C[C@@H](C2CC2)C[C@@H](OCc2ccc(CO)cc2)O1	none
Cc1nc(-c2ccc(Cl)cc2)sc1C1(C)CC(c2ccc(OC(F)(F)F)cc2)=NO1 (stereo unspecified)	none
Cc1cccc(C)c1N1CCN(c2nc(N(C)C)oc(=O)c2C#N)CC1	PKA-R2B activ 20.3 | R2B FP artifact inactive | PKA-R2B act conf inactive
CC(C)Oc1ccc(S(=O)(=O)N2CCCCC2)cc1NC(=O)CC1OC(=O)c2ccccc21 (stereo unspecified)	PKA-R2B activ 20.0 | R2B FP artifact inactive | PKA-R2B act conf inactive
Cc1onc(-c2ccccc2Cl)c1C(=O)NCc1cccnc1	PKA-R2B activ 20.3 | R2B FP artifact inactive | PKA-R2B act conf inactive
CCOc1cc2c(C#N)c(N3CCNCC3)nc(N)c2c(N)n1	none
O=C(CCS(=O)(=O)c1ccc(F)cc1)Nc1nnc(-c2ccc(F)cc2)o1	PKA-R2B activ 19.0 | R2B FP artifact inactive | PKA-R2B act conf inactive
O=c1[nH]cnc2ncc(-c3ccc(O)cc3)nc12	PKA-R2B activ 20.4 | R2B FP artifact inactive | PKA-R2B act conf inactive
O=C(COC(=O)/C=C/c1ccc(OC(F)F)cc1)Nc1ccc2[nH]c(=O)[nH]c2c1	none (no result: TPT1 inh)
COc1ccc(N(C(=O)c2csnn2)C(C(=O)NC2CCCC2)c2ccccc2)cc1 (stereo unspecified)	none
CCOc1ccc(NC(=S)NNc2ccnc3cc(Cl)ccc23)cc1	none
COc1cc(S(=O)(=O)Nc2ccccc2)ccc1N=Cc1c(C)[nH]n(-c2ccc(C)cc2)c1=O	none (no result: CSN deneddyl inh, PKA-R2B activ, Rpn11 block, PKA-R1A activ, HNF4A DNA FP)
O=C(c1ccco1)N1CCN(C(=O)c2ccc(CS(=O)c3ccc(Cl)cc3)o2)CC1 (stereo unspecified)	PKA-R2B activ 18.8 | R2B FP artifact inactive | PKA-R2B act conf inactive
Cc1cccc(C)c1N=Cc1c(O)n(-c2nccs2)c(=O)c2ccccc12	none
CNC(=O)c1c(NC(=O)c2cc(-c3cc(C)c(C)cc3O)n[nH]2)sc2c1CCCC2	none (no result: CSN deneddyl inh, PKA-R2B activ, Rpn11 block, PKA-R1A activ, HNF4A DNA FP)
Cc1ccc(C(=O)Nc2ccccc2C(=O)N2CCOCC2)cc1[N+](=O)[O-]	PKA-R2B activ 19.6 | R2B FP artifact inactive | PKA-R2B act conf inactive
O=S1(=O)CCOC(CO)CN1Cc1ccc(Cl)c(Cl)c1 (stereo unspecified)	none (no result: TPT1 inh) | R2B FP artifact inactive | PKA-R2B act conf inactive
Cc1nc(C)c(C(=O)N(c2ccc(F)cc2)C(C(=O)NCC2CCCO2)c2ccccc2)s1 (stereo unspecified)	PKA-R2B activ 20.1 | R2B FP artifact inactive | PKA-R2B act conf inactive
COc1ccc(C2C(C#N)=C(N)OC3=C2C(=O)CCC3)cc1OC (stereo unspecified)	none
CCOC(=O)C1(Cc2cccc(OC)c2)CCCN(C(=O)CCN2CCCO2)C1 (stereo unspecified)	none
C=CCNc1nc2c(c(=O)[nH]c(=O)n2C)n1Cc1cccc(C)c1	PKA-R2B activ 21.6 (no result: TPT1 inh) | R2B FP artifact inactive | PKA-R2B act conf inactive
O=C1NC(=S)SC1=Cc1ccccc1Br	none (no result: TPT1 inh)
Cc1ccc(S(=O)(=O)Nc2cccc(C(=O)NCc3ccccn3)c2)cc1F	none
Cc1ccc(S(=O)(=O)NNC(=O)C2CC=CCC2C(=O)O)cc1 (stereo unspecified)	PKA-R2B activ 21.0 | R2B FP artifact inactive | PKA-R2B act conf inactive
COC(=O)Cc1cc(=O)n2[nH]cnc2n1	PKA-R2B activ 18.7 | R2B FP artifact inactive | PKA-R2B act conf inactive
Cc1cc(C(=O)N2CCCC(N3CCN(c4cccc(Cl)c4)CC3)C2)nc(C)n1 (stereo unspecified)	none
O=C(NCc1cc(C(F)(F)F)ccc1Cl)c1cccc2c1C(=O)c1ccc(N3CCOCC3)cc1S2(=O)=O	none (no result: TPT1 inh)
Cc1ccc(N2CC(C(=O)Nc3nc4ccc(S(C)(=O)=O)cc4s3)CC2=O)cc1C (stereo unspecified)	none
Cc1ccccc1NS(=O)(=O)c1cc(S(C)(=O)=O)ccc1C	PKA-R2B activ 18.7 | R2B FP artifact inactive | PKA-R2B act conf inactive
CCn1c(SCC(=O)NCCc2ccc(Cl)cc2)nnc1-c1cccs1	PKA-R2B activ 18.9 | R2B FP artifact inactive | PKA-R2B act conf inactive
CC(=O)Nc1ccc(S(=O)(=O)NCC2(N3CCOCC3)CCCCC2)cc1	none (no result: TPT1 inh)
CCOC(=O)C1CCN(C(=O)c2cc(COc3ccc(F)cc3F)on2)CC1	PKA-R2B activ 20.0 | R2B FP artifact inactive | PKA-R2B act conf inactive
COc1ccc(CCN(Cc2nc3ccccc3c(=O)[nH]2)C(=O)C2CC2)cc1	PKA-R2B activ 18.8 | R2B FP artifact inactive | PKA-R2B act conf inactive
COc1ccc(S(=O)(=O)N2CCC(C(=O)Nc3c(F)cccc3F)CC2)cc1	PKA-R2B activ 21.4 | R2B FP artifact inactive | PKA-R2B act conf inactive
O=c1c(Cl)c(NCc2ccco2)cnn1C12CC3CC(CC(C3)C1)C2	none
COc1ccc(/C=C2\SC(=O)N(CC(=O)NNC(=O)c3ccccc3O)C2=O)cc1	PKA-R2B activ 20.1 | R2B FP artifact inactive | PKA-R2B act conf 20.8
Cc1ccc(C(=O)N2CCN(c3ccc(C(F)(F)F)cn3)CC2)cc1	PKA-R2B activ 19.9 | R2B FP artifact inactive | PKA-R2B act conf inactive
CC(=O)N1CCN(c2ccc(NC(=O)C(C)Oc3ccc(Cl)cc3Cl)cc2)CC1 (stereo unspecified)	PKA-R2B activ 19.4 | R2B FP artifact inactive | PKA-R2B act conf inactive
Cn1c(/C(C#N)=C(\O)c2ccc(S(=O)(=O)N3CCCCC3)cc2)nc2ccccc21	PKA-R2B activ 18.6 | R2B FP artifact inactive | PKA-R2B act conf inactive
CC(=O)Nc1ccc(S(=O)(=O)N2CCC(C(=O)NCCC(=O)NCc3ccccc3)CC2)cc1	none
Cc1ccc(C(=O)NC2CCCCCCC2)c(Cl)c1	none
CN(C)S(=O)(=O)c1cc(NC(=O)CN2CCc3ccccc32)ccc1Cl	none
